Rows were chosen to be rich in hits. Some 4.2% of all compounds tested hit in one or more screens of this group.
M18AAP inhibitor – PfM18AAP enzyme inhibition; 1.2% of 290,000 active; inhibition, % at 7.35 µM; AID 1822; recombinant PfM18AAP, H-Glu-NHMec fluorogenic cleavage;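 active = inhibition above the campaign mean inhibition over all tested compounds plus 3 SD, cut at about 28% in these data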
HDAC3 inh – inhibitors of human histone deacetylase 3. O15379. recombinant HDAC3, fluorogenic peptide/trypsin coupled, fluorescence. inhibition, % at 8.3 µM. AID 2718. 0.15% of 320,000 active; in the data active = inhibition above about 26%, passing the limit was not always enough; inconclusive = no clear call, values can overlap the other calls
FXN GAA850 act – activators of GAA850 frataxin (FXN) promoter; HEK293 lucGAA850 FXN promoter luciferase reporter, 24 h; percent of 10 µM SAHA response; AID 540364; 0.56% of 360,000 active; activation, % at 6 µM;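 active = activation above the average of all compounds screened plus 3 SD, cutoff fixed separately per campaign, cut at about 7.5% in these data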
SENP1 FRET inh – blocks the human SENP1 SUMO protease catalytic domain; Q9P0U3; recombinant SENP1 catalytic domain, CyPet-SUMO1-YPet FRET cleavage; inhibition, % at 10 µM; 0.21% of 360,000 active; AID 624204;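 active = inhibition at least 30% at 10 µM, raw YFP signal under a set limit, fluorescence ratio 0.5 to 1.5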
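Compound: 10 µM single point, 0.5% DMSO; Test system: hSENP1 catalytic domain, recombinant; Timing: 50 min reaction at room temperature; Technique: FRET, CFP and YFP emission; Control set: no-enzyme wells low, DMSO-plus-enzyme wells high control.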
Fh CTSL1 inh – counter-screen for PFM18AAP inhibitors: inhibitors of F. hepatica cathepsin L1 | recombinant F. hepatica cathepsin L1, Z-Leu-Arg-MCA fluorescence | inhibition, % at 5.96 µM | 0.49% of 300,000 active;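 active = inhibition above the mean of all tested compounds plus 3 SD, set per screening campaign, cut at about 17% in these data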
AHR activator – activators of human aryl hydrocarbon receptor; P35869; 2.5% of 320,000 active; AHR-responsive luciferase reporter cells, luminescence; activation, % at 5 µM; in the data active = activation above about 47%
Target sequence (P35869 whole entry, looked up): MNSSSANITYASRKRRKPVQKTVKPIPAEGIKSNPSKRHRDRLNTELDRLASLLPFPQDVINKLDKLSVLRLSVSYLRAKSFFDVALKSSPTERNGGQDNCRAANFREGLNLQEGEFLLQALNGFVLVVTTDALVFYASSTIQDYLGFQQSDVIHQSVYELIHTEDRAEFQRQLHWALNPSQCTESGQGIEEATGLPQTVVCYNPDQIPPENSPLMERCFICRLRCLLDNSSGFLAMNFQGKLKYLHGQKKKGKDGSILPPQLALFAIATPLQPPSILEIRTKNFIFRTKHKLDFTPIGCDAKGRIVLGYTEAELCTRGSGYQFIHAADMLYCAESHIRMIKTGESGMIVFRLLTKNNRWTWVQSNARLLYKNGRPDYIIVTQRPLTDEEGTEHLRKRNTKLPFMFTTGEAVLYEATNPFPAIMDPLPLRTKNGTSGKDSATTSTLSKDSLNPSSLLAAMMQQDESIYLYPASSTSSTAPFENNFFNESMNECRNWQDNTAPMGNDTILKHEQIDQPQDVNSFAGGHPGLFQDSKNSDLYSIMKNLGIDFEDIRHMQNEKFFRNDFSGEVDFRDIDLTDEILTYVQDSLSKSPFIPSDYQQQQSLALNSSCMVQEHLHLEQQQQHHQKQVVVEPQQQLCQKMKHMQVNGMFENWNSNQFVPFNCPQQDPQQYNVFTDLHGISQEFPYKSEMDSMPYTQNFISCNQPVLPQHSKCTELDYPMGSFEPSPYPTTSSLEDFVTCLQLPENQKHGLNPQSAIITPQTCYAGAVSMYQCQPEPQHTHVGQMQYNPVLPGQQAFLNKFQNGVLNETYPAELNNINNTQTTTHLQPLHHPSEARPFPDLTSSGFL
AHR act cf – human AHR activation, confirmation. shares compounds with AHR activator. human cells, AHR-responsive luciferase reporter, luminescence. activation, % at 9 µM. 87% of 2,300 active. AID 2845; in the data active = activation above about 49%;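 note: HepG2 hepatoma cells carrying a DRE-driven firefly luciferase reporter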
PXR counter – activates human PXR in AHR activator counter-screen. shares compounds with AHR activator. cell-based PXR reporter, luciferase luminescence. activation, % at 11.6 µM. 88% of 2,300 active; in the data active = activation above about 11%;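 note: human hepatoma DPX-2 cells expressing full-length human PXR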
Large screens that a line does not name were inactive (follow-up assays come after a bar, where shown).

COc1ccc(-c2noc(-c3ccc(Br)o3)n2)cc1	AHR activator 79 | AHR act cf 107 | PXR counter 17
O=C(NNC(=O)c1ccccc1F)c1ccc(NS(=O)(=O)c2ccc(F)cc2)cc1	none (no result: M18AAP inhibitor, HDAC3 inh, Fh CTSL1 inh, AHR activator)
Cc1cc(=O)n2c(n1)NC(Nc1cccc(C)c1C)=NC2c1ccccc1 (centres undefined)	none
COc1cc(-c2c(-c3ccsc3)sc3ccccc23)cc(OC)c1OC	none (no result: M18AAP inhibitor, Fh CTSL1 inh)
O=C(CCn1nc(-c2ccccc2)ccc1=O)N1CCN(c2ccccn2)CC1	AHR activator 82 | AHR act cf inactive | PXR counter inactive
CCN(C(=O)COC(=O)CCC(=O)c1ccc(C)cc1)c1c(N)n(Cc2ccccc2)c(=O)[nH]c1=O	none (no result: M18AAP inhibitor, HDAC3 inh, Fh CTSL1 inh, AHR activator)
O=c1c2ccccc2[nH]c(=S)n1Cc1ccccc1	none
Cc1ccc(-c2nc3cccnc3s2)cc1NS(=O)(=O)c1ccc2c(c1)OCCO2	AHR activator 105 | AHR act cf 73 | PXR counter 104
CCOC(=O)N1CCC(NC(=O)CC2C(=O)NCCN2Cc2ccccc2)CC1 (centres undefined)	none
Cc1ccc(-n2ncc3c(NCCCN4CCCC4=O)ncnc32)c(C)c1	none (no result: HDAC3 inh)
Cc1c(C(=O)Nc2ccccn2)oc2ccccc12	AHR activator 115.3 | AHR act cf 212.1 | PXR counter 21.2
O=C(NC(=S)Nc1ncc(Br)cc1Br)c1cncc(Br)c1	none
Cc1nc(C)c(C(=O)N/N=C/c2cn(C)c3ccccc23)s1	AHR activator 97 | AHR act cf 63 | PXR counter 23
COc1ccc(-n2c(CNC(=O)COc3ccc(Cl)cc3)n[nH]c2=S)cc1	none
O=C(NC(=S)Nc1ccccc1N1CCOCC1)c1ccccc1F	AHR activator 95 | AHR act cf 73 | PXR counter 31
CNC(=O)c1c(NC(=O)c2nc3ccccc3s2)sc2c1CCC2	AHR activator 112 | AHR act cf 79 | PXR counter 29
Nc1nc(Nc2cccc(F)c2)nc2ccccc12	AHR activator 83 | AHR act cf 75 | PXR counter 35
COc1ccc(C(=O)NC(=S)Nc2cc(C)ccn2)cc1[N+](=O)[O-]	AHR activator 82 | AHR act cf 109 | PXR counter 13
COC(=O)CCCCCCCC(=O)Nc1nnc(C(F)(F)F)s1	none (no result: HDAC3 inh)
O=C(Cn1c(NCCCO)nc2ccccc21)c1ccc(Cl)cc1	none
N/C(=N\OC(=O)c1cccc2ccccc12)c1ccc(Br)cc1	AHR activator 96 | AHR act cf 99 | PXR counter 15
CCN(CC)c1ccc(C(=O)NNC(=O)CCNC(=O)c2ccccc2)cc1	none (no result: M18AAP inhibitor, Fh CTSL1 inh)
COc1ccccc1CNC(=O)CSc1ccc(C(=O)Nc2ccccc2OC)cc1[N+](=O)[O-]	AHR activator 89.7 | AHR act cf 85.2 | PXR counter 104.9
CCCNc1nc2ccccc2c(=O)[nH]1	none
COC(=O)c1ccc(Cn2cnc3c(Cl)ncnc32)cc1	none (no result: M18AAP inhibitor, HDAC3 inh, Fh CTSL1 inh, AHR activator)
Brc1ccc2ncnc(Nc3ccc(N4CCOCC4)cc3)c2c1	AHR activator 92 | AHR act cf 63
O=C(NNC(=O)C1CC1)c1cc(Cl)nc2ccccc12	none
COc1cccc(OC)c1C(=O)Nc1nc2ccc([N+](=O)[O-])cc2s1	AHR activator 81 | AHR act cf 75 | PXR counter inactive
O=C(C(=O)N1CCN(c2ccccc2)CC1)c1ccncc1	none (no result: M18AAP inhibitor, HDAC3 inh, FXN GAA850 act, Fh CTSL1 inh, AHR activator)
Cc1ccc(-n2c(C)nc3oc4ccccc4c(=O)c3c2=O)cc1	AHR activator 91 | AHR act cf 99 | PXR counter 11
COc1ccc(CNC(=O)c2ccc3c(c2)N(C)CCS3)cc1	none (no result: HDAC3 inh)
O=C(NN=C1CCCCCC1)c1c[nH]c2ccccc12	AHR activator 91 | AHR act cf inactive | PXR counter inactive
CCOc1ccc(NC(=O)Nc2cccc(C)n2)cc1	AHR activator 80 | AHR act cf 71 | PXR counter 18
CN1OC[C@@H]2CN[C@H](c3ccc(-c4cc5ccccc5o4)cc3)C[C@@H]21	none (no result: M18AAP inhibitor, HDAC3 inh, Fh CTSL1 inh, AHR activator)
COc1cccc(-c2noc(-c3cccnc3)n2)c1	AHR activator 85 | AHR act cf 134 | PXR counter inactive
CCCCCC(=O)Nc1nc(C)c(-c2csc(Nc3cc(Cl)ccc3C)n2)s1	AHR activator 109 | AHR act cf 75 | PXR counter 27
N#Cc1c2ccc([N+](=O)[O-])cc2[n+]([O-])n1-c1ccccc1	AHR activator 200 (no result: M18AAP inhibitor, Fh CTSL1 inh) | AHR act cf 253 | PXR counter 19
O=C(NCc1ccc(F)cc1)c1cc(C2CCCCN2C(=O)CCCc2ccccc2)on1 (centres undefined)	none (no result: M18AAP inhibitor, HDAC3 inh, Fh CTSL1 inh, AHR activator)
O=C(Cc1ccc(Cl)cc1)N1CCC2(CC1)NCCc1[nH]cnc12	none
COc1cccc(Cn2nnc(C(=O)Nc3cc(C)ccc3OC)c2N)c1	AHR activator 128 | AHR act cf inactive | PXR counter 26
O=C(N/N=C/c1c[nH]c2ccccc12)C1COc2ccccc2O1 (centres undefined)	AHR activator 92 | AHR act cf 72
Cn1c(C(=O)Nc2ccc3c(c2)OCO3)cc2sccc21	AHR activator 89 | AHR act cf 139 | PXR counter 109
COc1ccc(NS(=O)(=O)c2ccc(OC)c(OC)c2)cc1OC	none
C/C(=N\NC(=S)NC(C)C)c1ccc(-n2ccnc2)cc1	AHR activator 122 | AHR act cf 77 | PXR counter 14
Cc1cccc(NS(=O)(=O)c2ccc(C)c(C(=O)NNC(=O)c3csc(N4CCOCC4)n3)c2)c1	none (no result: M18AAP inhibitor, HDAC3 inh, Fh CTSL1 inh, AHR activator)
CCNC(=O)C1(C)CCCN(Cc2cccc3c(OC)cc(C(=O)OCC)cc23)C1 (centres undefined)	none (no result: M18AAP inhibitor, HDAC3 inh, Fh CTSL1 inh, AHR activator)
COc1ccc(OC)c(Nc2nc(N(C)c3ccccc3)nc(N)c2[N+](=O)[O-])c1	none
CS(=O)(=O)Nc1cccc(-c2cnc3ccccc3n2)c1	AHR activator 88 | AHR act cf 120 | PXR counter inactive
O=C(Cn1c(NCCO)nc2ccccc21)Nc1ccc2c(c1)OCCCO2	none (no result: M18AAP inhibitor, HDAC3 inh, Fh CTSL1 inh, AHR activator)
O=c1c2ccccc2[nH]c(=S)n1CCc1ccccc1	AHR activator 121 | AHR act cf 159 | PXR counter 38
COc1ccc(OC)c(NC(=O)C2(C)CCN2Cc2ccsc2)c1 (centres undefined)	none (no result: M18AAP inhibitor, HDAC3 inh, Fh CTSL1 inh, AHR activator)
COc1ccc(C)c2sc(NC(=O)C3=COCCO3)nc12	AHR activator 84 | AHR act cf 66 | PXR counter 19
